Compound activity (PubChem)
TRAIL sens C8: sensitizes caspase-8 expressing cells to TRAIL. NB7+C8 cells + TRAIL, ATPlite viability luminescence. inhibition (viability loss, TRAIL sensitization), % at 10 µM. actives 1% (n = 360,000). AID 624354;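 active = compounds causing at least 50% loss of cell viability in the single-dose screen, relative to plate controls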
FLuc inh counter: inhibits firefly luciferase, flagging false hits in luciferase inhibition screens | P08659 | ATPLite firefly luciferase biochemical luminescence, 10 min | inhibition, % at 10 µM | actives 1.5% (n = 200,000) | AID 1006;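 active = inhibition above about 50% when tested at 10 µM, limit read from the data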
Target sequence (P08659 whole entry, looked up): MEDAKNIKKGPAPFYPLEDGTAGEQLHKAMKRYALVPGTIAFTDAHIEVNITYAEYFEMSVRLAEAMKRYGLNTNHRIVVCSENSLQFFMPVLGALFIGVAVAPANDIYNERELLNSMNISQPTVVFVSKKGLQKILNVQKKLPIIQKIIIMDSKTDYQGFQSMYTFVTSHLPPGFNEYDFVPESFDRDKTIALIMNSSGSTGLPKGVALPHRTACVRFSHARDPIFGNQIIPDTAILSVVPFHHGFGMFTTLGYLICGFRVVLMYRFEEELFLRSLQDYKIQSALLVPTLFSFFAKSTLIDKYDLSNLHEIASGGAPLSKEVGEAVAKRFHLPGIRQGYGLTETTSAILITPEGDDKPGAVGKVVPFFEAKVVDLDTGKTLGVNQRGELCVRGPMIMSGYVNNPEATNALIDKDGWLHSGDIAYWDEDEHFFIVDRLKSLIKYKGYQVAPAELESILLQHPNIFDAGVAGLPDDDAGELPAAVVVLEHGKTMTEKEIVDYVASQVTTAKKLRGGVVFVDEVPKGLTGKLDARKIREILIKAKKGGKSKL
PPC-1+TRAIL kill: compounds killing PPC-1 cancer cells with TRAIL present (potentiator screen, no TRAIL-free arm); AID 1443; cell killing (% activity), % at 4 µM or 5 µM; PPC-1 cells + TRAIL, ATPLite viability luminescence; actives 0.41% (n = 220,000);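 active = cell killing above 50% in the first pass at 4 µM, then a duplicate retest at 5 µM averaging 50% or more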;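 also: plate controls were cells with TRAIL plus DMSO for no effect and medium-only wells lacking cells for full effect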
FLuc stim CS: firefly luciferase counter-screen for stimulation assays | 200,000 tested, under 10 active | AID 1027 | activation factor at 10 µM | P08659 | ATPlite luciferase biochemical, luminescence, 10 min; 0 = ATP-free wells, 1 = DMSO control;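 active = luciferase activation factor, scaled between plate controls, of at least 2 with compound at 10 µM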
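assay system = Luciferase/luciferin detection reagent, cell-free biochemical luciferase assay | also added = ATP substrate | times = 10 min post-reagent at room temperature | measured by = luminescence from luciferase reaction | measure = luciferase activation, seen as luminescence increase over controls | benchmarks = low control with PBS replacing ATP, high control enzyme plus ATP without compound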
PPC1 cytotox: kills PPC-1 cells; actives 50% (n = 1,200); cytotoxicity, % at 5 µM; shares compounds with PPC-1+TRAIL kill; PPC-1 viability, ATPlite luminescence, overnight; AID 1447;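 active = reconfirmed compounds whose average cytotoxicity reaches 50% or more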;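 also: 0% = DMSO-treated cells and 100% = wells holding medium but no cells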
* hit, by the source's call; . = no result shown. Shown are actives, neighbours in structure and some others; about 1.6% of the full set was active somewhere.

SMILES	TRAIL sens C8	FLuc inh counter	PPC-1+TRAIL kill	FLuc stim CS	others
C=CCn1cc(C=C2C(=O)NC(=O)NC2=O)c2ccccc21	-10	.	.	.
CN(C)Cc1ccccc1OC(=O)N(C)C	-11	-2	16	1
Cc1cc([N+](=O)[O-])c2ccccc2[n+]1[O-]	33	.	94*	.	PPC1 cytotox=91*
CN1CCN(c2ccc([N+](=O)[O-])c3no[n+]([O-])c23)CC1	95*	.	78*	.	PPC1 cytotox=80*
C[C@H]1CCC/C=C/C2C[C@H](O)CC2[C@H](O)/C=C/C(=O)O1 (some centres not stated)	34	-3	43	1
COC(=O)C1=C(C(=O)OC)SC2(S1)C(C(=O)OC)=C(C(=O)OC)Sc1c2ssc1=O	51*	.	.	.
CC(C)N1CCN(Cc2ccc3c(c2)OCCO3)CC1CCO (configuration not stated)	-6	-5	-9	1.1	PPC1 cytotox=-6
COc1ccc(CC2C(=O)NC(C)C(=O)N(C)C3C(=O)N(C)C(Cc4ccc(O)c(c4)Oc4ccc(cc4)C3O)C(=O)NC(C)C(=O)NC(C)C(=O)N2C)cc1 (configuration not stated)	66*	.	.	.
Clc1ccc(C(c2ccc(Cl)cc2)n2cc[n+](CC(OCc3ccc(Cl)cc3Cl)c3ccc(Cl)cc3Cl)c2)cc1 (configuration not stated)	94*	.	.	.
Cc1cc(C=C2C(=O)NC(=S)NC2=O)c(C)n1C1CCCC1	-2	77*	16	0.2
CCCCCCn1c(=O)c(C(=O)Nc2ccncc2)c(O)c2ccccc21	.	-2	22	1
Clc1ccccc1CN1CCNCC1	-4	.	.	.
O=C1C(=O)c2ccccc2-c2ccccc21	95*	-1	68*	1	PPC1 cytotox=63*
COc1ccc(-[n+]2c(-c3ccccc3)cc(-c3ccc(C)cc3)cc2-c2ccccc2)cc1	57*	.	.	.
C[C@]12CC[C@H](O)C[C@H]1CC[C@@H]1[C@@H]2CC[C@]2(C)[C@@H](C3=CC(=O)OC3)CC[C@]12O	37	.	.	.
O=c1[nH]c(=O)n(Cc2ccccc2)c(O)c1C=NCCN1CCOCC1	-5	0	33	1
CN1CCN(c2nc(N)cc(=O)[nH]2)CC1	-17	.	-12	.
CSc1ccccc1NP1(=O)OCC(C)([N+](=O)[O-])CO1 (configuration not stated)	-10	.	.	.
NC(N)=N/N=C/c1ccc(N(c2ccccc2)c2ccccc2)cc1	69*	.	.	.
COC1CC2C=C(C)C=CC=CC(=O)NC(c3ccccc3)CC=CCCC(O)CC(=O)C2=C1O (configuration not stated)	97*	.	.	.
Cc1cccc(N2C(=O)CC(=O)NC2=O)c1	2	-3	8	1
C=C(C=O)C[C@@H]1C[C@H](O)C2OC3C[C@]4(C)OC5/C=C\CC6OC7C(CC=CCC6OC5CCCC4OC3CC2O1)OC1CC2OC3CC(=O)OC3C[C@@H](C)C[C@@]2(C)OC1C[C@@H]7C (some centres not stated)	.	.	78*	.	PPC1 cytotox=77*
CC1CCC/C=C/C2CC(O)CC2C(O)/C=C/C(=O)O1 (configuration not stated)	22	2	57*	1
CC1=CC2OC3CC4OC(=O)C=CC=CC(C(C)O)OCC(O)C5(C)OC5C(=O)OCC2(CC1O)C4(C)C31CO1 (configuration not stated)	67*	.	.	.
COc1ccc2c3c1O[C@H]1C(=O)CC[C@H]4[C@@H](C2)N(C)CC[C@]314	-3	.	.	.
SMILES	TRAIL sens C8	FLuc inh counter	PPC-1+TRAIL kill	FLuc stim CS	others
Brc1ccc(-[n+]2c(-c3ccccc3)cc(-c3ccccc3)cc2-c2ccccc2)cc1	56*	.	.	.
CNc1ccc2oc(C[C@H]3O[C@@]4(CC[C@H]3C)O[C@H]([C@H](C)C(=O)c3ccc[nH]3)[C@H](C)C[C@H]4C)nc2c1C(=O)O	83*	.	44	.	PPC1 cytotox=49
COC(=O)C1=C(c2ccccc2)C[C@@H]2CC[C@H]1N2C(=O)NCCS(C)=O (some centres not stated)	1	.	.	.
CCn1c(O)c(C(c2ccccn2)c2c(O)n(CC)c(=S)[nH]c2=O)c(=O)[nH]c1=S	-9	-4	12	1
CCOc1cc(C=C2C(=O)NC(=O)NC2=O)ccc1OCC(=O)N1CCOCC1	-4	-4	24	1
CCN(CCCl)c1cc(CN(C)C)cc(NC(=O)c2ccc(C(=O)Nc3cc(CN(C)C)cc(N(CC)CCCl)c3)cc2)c1	95*	.	.	.
CN(C)c1ccc(/C=C/C=C2/C(=O)NC(=O)N(c3ccccc3)C2=O)cc1	26	53*	2	0.5
CSCCC(c1nnnn1Cc1ccccc1)N1CCC(n2c(=O)[nH]c3ccccc32)CC1 (configuration not stated)	47	.	.	.
CC12CCC3C(CCCC4CC(=O)CCC43C)C1CCC2O (configuration not stated)	-4	.	.	.
CC1CCC(C(C)C)C(OC(=O)Cn2c(COc3ccccc3)[n+](C)c3ccccc32)C1 (configuration not stated)	53*	.	9	.
O=C(/C=C/c1ccc2c(c1)OCO2)c1c(O)n(CCC2=CCCCC2)c(=O)[nH]c1=O	9	-6	13	1.1
O=c1[nH]c2ccccc2n1C1CCN(C(CCc2ccccc2)c2nnnn2Cc2ccccc2)CC1 (configuration not stated)	91*	.	.	.
CC[C@H](C)[C@@H]1NC(=O)CNC(=O)c2csc(n2)[C@H](C(C)(C)O)OC(=O)C(C)(C)[C@H](CCCC(C)(Cl)Cl)OC(=O)c2csc1n2	50*	.	.	.
CC(C)N1CCN(Cc2cc3c(cc2Cl)OCO3)CC1CCO (configuration not stated)	-3	.	-63	.
CNC(=O)Oc1cccc(-c2cn3cc(Cl)ccc3n2)c1	80*	95*	86*	0.1
Cn1c(O)c(C(=NCCc2c[nH]c3ccccc23)c2ccccc2)c(=O)n(C)c1=O	-7	0	18	1
CC(O)C1C=CC=CC(=O)OC2CC3OC4C5OC5(C)C(O)CC4(COC(=O)C(O)C(C)CCO1)C2(C)C31CO1 (configuration not stated)	62*	.	.	.
Cc1nc2c(=O)n(C)c(=O)nc-2n(C)n1	96*	5	66*	0.9	PPC1 cytotox=62*
Cc1ccc(NC(=O)N2CC2)cc1NC(=O)N1CC1	5	.	.	.
CC(C)CNc1c2c(nc3ccccc13)CCC2	22	.	.	.
CNC(=S)N(C)CCc1cc2c(c(OC)c1C=C1C(=O)NC(=O)NC1=O)OCO2	-3	.	16	.
